Experimental data from different studies.
Compare with care: the assays were run in different laboratories.
Target: Casein kinase I isoform epsilon (CSNK1E, Homo sapiens, UniProt P49674)

`Cn1cc(-c2cccc(N3CCc4c(sc5c4CC(C)(C)C5)C3=O)c2CO)cc(Nc2ccncn2)c1=O` gave an inhibition of 1% (enzyme activity, inhibitor; 1 µM).
For `COc1ncccc1-c1cnn2ccc(N3CCN(C(=O)OC(C)C)CC3)nc12`, the remaining binding was 86% (binding, competition with immobilised ligand; 1 µM).
The remaining binding of `Nc1ncc(-c2nc(N3CCOCC3)nc(N3CCOCC3)n2)c(C(F)F)n1` is reported as 38% (binding, competition with immobilised ligand; 10 µM).
With `Cn1cncc1[C@@](O)(COc1ccc(C#N)cc1-c1ccc(OC(F)(F)F)cc1)c1ccc(C#N)cc1` the remaining binding was 100% (cell-free assay, competition with immobilised ligand; 1 µM).
The inhibition of `Cn1cc(-c2cc(F)cc(N3CCn4c(cc5c4CCCC5)C3=O)c2CO)cc(Nc2ccc(N3CCN(C4COC4)CC3)cn2)c1=O` is reported as 12% (enzyme activity, inhibitor; 0.1 µM).
For `O=c1[nH]c2ccccc2n1C1CCN(Cc2ccc(-c3[nH]c4cc5ncnc5cc4nc3-c3ccccc3)cc2)CC1`, the remaining activity was 107% (enzyme activity; 0.5 µM).
The remaining binding of `N#CC1(c2ccccn2)CCN(Cc2cc(C(=O)O)c(=O)n3ccccc23)CC1` is reported as 100% (cell-free assay, competition with immobilised ligand; 1 µM).
For `CC(C)(C)c1cc(C=C(C#N)C#N)cc(Br)c1O`, the remaining activity was 92.1% (enzyme activity, inhibitor; 0.5 µM).
`Cc1nn(C)cc1-c1nc2c(N3CCN(Cc4ccc(Cl)cc4)CC3)c(Cl)cnc2[nH]1` has a remaining binding of 99% (binding, competition with immobilised ligand; 1 µM).
